Sampled rows, rich in hits. Any-hit rate of the full collection: about 11%.
S1P3 ag: S1P3 (human) receptor agonism. S1P3 NFAT-BLA reporter cells, FRET ratio; relative to 1 µM S1P, basal subtracted. activation, % at 4.5 µM. 60,000 tested, 0.1% active. AID 373;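 active = activation above the screen-wide mean plus 3 SD, cut at about 4.5% in these data, passing the limit was not always enough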
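material = human S1P3 NFAT-BLA reporter CHO cells | schedule = 4 h compound at 37 °C, 2 h substrate at RT | measured by = fluorescent BLA substrate, ex 405 nm, em 460/535 nm ratio | controls = 1 µM S1P reference | replication = primary once, confirmation triplicate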
S1P1 ag-PAM: agonists and agonism potentiators of human S1P1 receptor. P21453. S1P1 CRE-bla cells, forskolin, beta-lactamase FRET, potentiator mode; S1P1 agonist co-added at EC20, 2 nM; 100% = saturating reference agonist, 0% = basal. activation, % at 9.5 µM. 56,000 tested, 0.57% active. AID 449;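 active = activation above a cutoff set at the mean activation of all tested compounds plus 3 SD, cut at about 54% in these data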;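 also: forskolin at 4 µM as EC80 and the EC20 agonist is SEW2871; 100% = SEW2871 at its EC100 plus forskolin at EC80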
Target sequence (P21453 whole entry, looked up): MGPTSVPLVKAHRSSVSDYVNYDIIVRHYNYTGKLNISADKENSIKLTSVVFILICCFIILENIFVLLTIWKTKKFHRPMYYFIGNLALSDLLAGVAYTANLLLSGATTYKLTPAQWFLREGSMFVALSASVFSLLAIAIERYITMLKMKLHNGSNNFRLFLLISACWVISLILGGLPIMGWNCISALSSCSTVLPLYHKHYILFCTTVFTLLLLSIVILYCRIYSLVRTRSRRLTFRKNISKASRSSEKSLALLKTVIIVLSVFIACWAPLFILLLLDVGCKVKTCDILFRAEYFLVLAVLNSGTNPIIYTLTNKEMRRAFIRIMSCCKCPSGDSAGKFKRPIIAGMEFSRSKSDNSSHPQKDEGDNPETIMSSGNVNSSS
D1 allo mod: D1 dopamine receptor (human) allosteric modulation; AID 641; HEK293 D1, CRE-luciferase, dopamine EC30 potentiation; actives deviate in either direction; 58,000 tested, 5.9% active; B-score at 10 µM;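 active = luminescence count or its row- and column-corrected plate score outside the 99.7% band of the plate's sample wells, on either side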
M1 ag: activates the M1 muscarinic receptor; CHO-M1 cells, Fluo-4 calcium fluorescence, agonist mode; hits give high values; B-score at 10 µM; 64,000 tested, 3% active;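 active = fluorescence rise, raw or as B-score row- and column-corrected plate score, outside the 99.7% band of its plate's samples, either direction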
M1 antag: M1 muscarinic receptor (rat) antagonism; P08482; CHO-M1 cells, Fluo-4 calcium, ACh EC80 antagonist mode; hits give low values; B-score at 10 µM; 64,000 tested, 3.4% active; AID 628;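 active = calcium fluorescence response, raw or row-and-column corrected B-score, differing from the plate sample mean either way at a set confidence level, mostly lower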
M1 ag confirm: rat M1 muscarinic agonism, confirmation. shares compounds with M1 ag. CHO-M1 cells, Fluo-4 calcium fluorescence, agonist mode; actives lie on both sides. fluorescence change (max-min) at 10 µM. 1,700 tested, 19% active;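 active = fluorescence change differs from the solvent-only DMSO control mean at a set confidence level in both duplicate runs; inconclusive = differs from solvent-only control mean in just one of two runs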;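 also: an EC20 dose of acetylcholine follows compound addition during the same imaging run; raw fluorescence intensity difference in instrument units with no normalization to controls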
M4 ag counter: rat M4 muscarinic agonism, M1 counter-screen | fluorescence change (max-min) at 10 µM | shares compounds with M1 ag | 1,700 tested, 9% active | CHO M4/Gqi5 cells, Fluo-4 calcium fluorescence, agonist mode; actives lie on both sides;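 active = fluorescence change differing from the plate's solvent-only control wells at 99.7% confidence in both duplicates, whether higher or lower; inconclusive = differs from solvent controls in only one of two duplicates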
D1 mod confirm: confirmation of human D1 dopamine receptor allosteric modulators; shares compounds with D1 allo mod; HEK293 D1 CRE-luciferase, dopamine EC30 potentiation; hits give high values; luminescence at 10 µM; 2,200 tested, 88% active; AID 642;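 active = luminescence in either of two replicates above the same-plate mean plus 3 SD of the low-dose dopamine control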
D1 ag no DA: activates D1 CRE-luciferase signal without dopamine present. shares compounds with D1 allo mod. HEK293 D1 CRE-luciferase, luminescence, no dopamine; hits give high values. luminescence at 10 µM. 1,900 tested, 0.8% active. AID 646; in the data active = luminescence above about 3900
Isoprot counter: counter-screen for D1 modulators: isoproterenol response in HEK293 cells | shares compounds with D1 allo mod | HEK293 D1 CRE-luciferase, isoproterenol EC30 counter-screen; hits give high values | luminescence at 10 µM | 2,200 tested, 63% active | AID 647;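 active = luminescence in either replicate above plate mean of wells with a partly effective reference agonist dose plus 3 SD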;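 also: isoproterenol raises cAMP through native beta-adrenoceptor Gs so signal bypasses D1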
The depositor's hits bear a star.

`CCn1nnnc1SCC(=O)Nc1cc(OC)cc(OC)c1` gave S1P3 ag 0, S1P1 ag-PAM 11, D1 allo mod 0.06, M1 ag 0.46 and M1 antag 0.41.
For CCOc1ccc(-c2nc(CSCC(=O)N3CCN(C(=O)c4ccco4)CC3)c(C)o2)cc1 the results were S1P3 ag 1, S1P1 ag-PAM -14, D1 allo mod 3.6*, M1 ag -3.5*, M1 antag -0.36, M1 ag confirm inconclusive, M4 ag counter -42, D1 mod confirm 5924, D1 ag no DA 1480 and Isoprot counter 3468*.
Screening Nc1nc2n(n1)C(c1ccco1)CC(c1ccc(F)cc1)N2 (centres undefined) returned S1P3 ag -1, S1P1 ag-PAM -10, D1 allo mod 7*, M1 ag 2.3*, M1 antag 0.11, M1 ag confirm inconclusive, M4 ag counter inconclusive, D1 mod confirm 9024*, D1 ag no DA 1664 and Isoprot counter 2560.
`C=C(C)C1Cc2c(C)nn(-c3nc(C)cc(C)n3)c2C1` (centres undefined) gave S1P3 ag -2, S1P1 ag-PAM -1, D1 allo mod -2, M1 ag 0.82 and M1 antag 0.22.
For CCN(CC(=O)Nc1ccc2c(c1)OCCO2)c1nc(-c2cccnc2)nc2ccccc12 the results were S1P3 ag 0, S1P1 ag-PAM -46, D1 allo mod 3.6*, M1 ag 7.3*, M1 antag -0.64, M1 ag confirm -28*, M4 ag counter inconclusive, D1 mod confirm 7472*, D1 ag no DA 1256 and Isoprot counter 3272*.
Screening COc1cc(-c2nnc3n2N=C(c2ccccc2)CS3)cc(OC)c1OC returned S1P3 ag -1, S1P1 ag-PAM -18, D1 allo mod 1.9*, M1 ag 4.6*, M1 antag -0.35, M1 ag confirm inconclusive, M4 ag counter -48, D1 mod confirm 7188*, D1 ag no DA 1768 and Isoprot counter 3664*.
Screening CSc1nnc(-c2ccc(F)cc2)o1 returned S1P3 ag -1, S1P1 ag-PAM -4, D1 allo mod -1.1, M1 ag -0.64 and M1 antag -0.029.
Cc1c(C)[n+](=O)c2c(n1[O-])CCCCC2 was read as S1P3 ag 1, S1P1 ag-PAM 2, D1 allo mod -0.97, M1 ag -0.85 and M1 antag 0.27.
`CCOC(=O)C1CCN(C(=O)CSCc2nc(-c3ccc(OCC)cc3)oc2C)CC1` gave S1P3 ag -1, S1P1 ag-PAM 16, D1 allo mod 5.7*, M1 ag 5.1*, M1 antag -1.6, M1 ag confirm -11, M4 ag counter inconclusive, D1 mod confirm 12112*, D1 ag no DA 1828 and Isoprot counter 4784*.
Screening CC(C)Cn1c(N)c(C(=O)COC(=O)c2ccc3c(c2)OCCO3)c(=O)n(C)c1=O returned S1P3 ag 0, S1P1 ag-PAM 13, D1 allo mod -0.013, M1 ag 3.3 and M1 antag -0.62.
Screening CCOC(=O)CSc1nc2sc(C)c(C)c2c(=O)[nH]1 returned S1P3 ag -1, M1 ag 0.00073 and M1 antag -0.56.
For Cc1[nH]c(C(=O)N2CCCCC2)c(C)c1C(=O)NC1CCCCC1 the results were S1P3 ag -1, S1P1 ag-PAM 1, D1 allo mod 0.074, M1 ag -0.55 and M1 antag 0.51.
Screening CCN(CC)S(=O)(=O)c1ccc(C(=O)N2CCN=C2SC)cc1 returned S1P3 ag 0, S1P1 ag-PAM -7, D1 allo mod -0.18, M1 ag 16*, M1 antag 0.14, M1 ag confirm inconclusive and M4 ag counter -47.
For COc1nc(Nc2cccc(C(F)(F)F)c2)nc(OC)n1 the results were D1 allo mod 2.1, M1 ag 0.82 and M1 antag 0.71.
For CCOc1ccc(Nc2nc(Cc3nnc(SCC(=O)NCc4ccco4)n3CC)cs2)cc1 the results were S1P3 ag 0, S1P1 ag-PAM -80, D1 allo mod -1.8, M1 ag -0.62 and M1 antag 0.75.
`COC(=O)c1cc(OC)c(OC)cc1NC(=O)C1CCC(=O)N1S(=O)(=O)c1ccc(C)cc1` (centres undefined) gave S1P3 ag -1, S1P1 ag-PAM 8, D1 allo mod 9.2*, M1 ag -2*, M1 antag -0.042, M1 ag confirm inconclusive, M4 ag counter -26, D1 mod confirm 16888* and Isoprot counter 7188*.
For S=c1[nH]nc(C23CC4CC(CC(C4)C2)C3)n1Cc1ccco1 the results were S1P3 ag 0, S1P1 ag-PAM 1, D1 allo mod -1.1, M1 ag -0.084 and M1 antag -1.5.
c1ccc(Cn2nnnc2C(c2cccnc2)N2CCN(c3ccccc3)CC2)cc1 (centres undefined) was read as S1P3 ag 3, S1P1 ag-PAM -16, D1 allo mod -0.13, M1 ag 6.1*, M1 antag -1.1, M1 ag confirm inconclusive and M4 ag counter inconclusive.
`COCCCNC(=O)C1CCN(c2ncccn2)CC1` gave S1P3 ag 0, S1P1 ag-PAM -4, D1 allo mod 1.8*, M1 ag 2.6*, M1 antag -0.14, M1 ag confirm -22, M4 ag counter -51, D1 mod confirm 5220, D1 ag no DA 1492 and Isoprot counter 2332.
